Source: ChEMBL document CHEMBL4433218, “Behind the Mirror: Chirality Tunes the Reactivity and Cytotoxicity of Chloropiperidines as Potential Anticancer Agents” (ACS Med Chem Lett, 2019)
Calls of active or inactive are those of the source. The rule behind the calls is not given here.

How the values were obtained:
DNA [1] = test: Induction of Escherichia coli pBR322 DNA cleavage in BPE buffer at 5 to 50 uM incubated for 2 hrs by electrophoresis method; assay type: nucleic-acid assay
In short: (§1)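 Supercoiled pBR322 plasmid (120 ng) incubated with compound at 5 and 50 μM in BPE buffer, 37 °C. Dilutions freshly made in water from 10 mM DMSO stock and added to DNA immediately. Supercoiled, open circular and linear forms resolved on 1% agarose in TAE and stained with GelRed.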

DNA [2] = test: Induction of Escherichia coli pBR322 DNA cleavage in BPE buffer at 5 to 50 uM incubated for 18 hrs by electrophoresis method; assay type: nucleic-acid assay; in short: as §1
HCT-15 = test: Cytotoxicity against human HCT15 cells assessed as reduction in cell viability incubated for 72 hrs by MTT assay; assay type: functional, cell-based; conditions: HCT-15, 72 h
In short: (§2)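 Cell lines kept in log phase at 37 °C, 5% CO2 in RPMI-1640 with 10% fetal calf serum, penicillin 50 units/mL, streptomycin 50 μg/mL, 2 mM L-glutamine. Compounds dissolved in DMSO and added to medium at 0.5% final solvent. Treatment 72 h. Viability read by MTT. IC50 calculated.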

2008 = test: Cytotoxicity against human 2008 cells assessed as reduction in cell viability incubated for 72 hrs by MTT assay; assay type: functional, cell-based; conditions: Homo sapiens, 2008, 72 h; in short: as §2
BXPC-3 = test: Cytotoxicity against human BxPC3 cells assessed as reduction in cell viability incubated for 72 hrs by MTT assay; assay type: functional, cell-based; conditions: BXPC-3, 72 h; in short: as §2
[3] = Stability in pH 7.4 PBS buffer incubated for 1 hr by UPLC-MS analysis; assay type: physicochemical; conditions: pH 7.4, 1 h
[4] = Permeability across PVDF membrane in PBS buffer of pH 7.4 at 500 uM incubated for 1 hr by UPLC-MS based PAMPA assay; assay type: ADME; conditions: pH 7.4, 1 h
In short: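 Donor: 500 μM compound in PBS pH 7.4, made from 10 mM DMSO stock. Acceptor: PBS with 5% DMSO. Filter coated with 1% L-α-phosphatidylcholine in n-dodecane. 1 h at room temperature. Initial, donor and acceptor samples quantified by UPLC-MS (C18, 0.1% formic acid water/acetonitrile gradient) against 20 μM caffeine internal standard. Membrane fraction taken by difference. Unreacted and reacted species summed.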

[5] = target: DNA topoisomerase 2-alpha (Homo sapiens) (UniProt P11388); test: Inhibition of human DNA topoisomerase-2alpha mediated decatenation using kinetoplast DNA as substrate at 5 to 50 uM incubated for 2 to 18 hrs
In short: (§3)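 Human topoisomerase IIα decatenation of kinetoplast DNA, run with a commercial kit. Substrate DNA incubated with compound at 37 °C for 2 and 18 h.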

[6] = Induction of dsDNA (unknown origin) alkylation in BPE buffer at 50 uM incubated for 2 hrs by ESI-MS analysis
In short: (§4)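 Duplex oligodeoxynucleotide at 2 μM final, incubated with compound at 50 μM final in BPE buffer, 37 °C. Compound diluted in water from 10 mM DMSO stock just before use. Analysed by direct-infusion ESI-MS on an Orbitrap in 150 mM ammonium acetate. Adducts and abasic species assigned by mass, 6− charge state.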

[7] = Induction of dsDNA (unknown origin) alkylation in BPE buffer at 50 uM incubated for 18 hrs by ESI-MS analysis; in short: as §4
[8] = target: DNA topoisomerase 2-alpha (Homo sapiens) (UniProt P11388); test: Inhibition of human DNA topoisomerase-2alpha mediated decatenation using kinetoplast DNA as substrate at 50 uM incubated for 18 hrs; in short: as §3

Chain of DNA topoisomerase 2-alpha (Homo sapiens) (P11388 whole entry): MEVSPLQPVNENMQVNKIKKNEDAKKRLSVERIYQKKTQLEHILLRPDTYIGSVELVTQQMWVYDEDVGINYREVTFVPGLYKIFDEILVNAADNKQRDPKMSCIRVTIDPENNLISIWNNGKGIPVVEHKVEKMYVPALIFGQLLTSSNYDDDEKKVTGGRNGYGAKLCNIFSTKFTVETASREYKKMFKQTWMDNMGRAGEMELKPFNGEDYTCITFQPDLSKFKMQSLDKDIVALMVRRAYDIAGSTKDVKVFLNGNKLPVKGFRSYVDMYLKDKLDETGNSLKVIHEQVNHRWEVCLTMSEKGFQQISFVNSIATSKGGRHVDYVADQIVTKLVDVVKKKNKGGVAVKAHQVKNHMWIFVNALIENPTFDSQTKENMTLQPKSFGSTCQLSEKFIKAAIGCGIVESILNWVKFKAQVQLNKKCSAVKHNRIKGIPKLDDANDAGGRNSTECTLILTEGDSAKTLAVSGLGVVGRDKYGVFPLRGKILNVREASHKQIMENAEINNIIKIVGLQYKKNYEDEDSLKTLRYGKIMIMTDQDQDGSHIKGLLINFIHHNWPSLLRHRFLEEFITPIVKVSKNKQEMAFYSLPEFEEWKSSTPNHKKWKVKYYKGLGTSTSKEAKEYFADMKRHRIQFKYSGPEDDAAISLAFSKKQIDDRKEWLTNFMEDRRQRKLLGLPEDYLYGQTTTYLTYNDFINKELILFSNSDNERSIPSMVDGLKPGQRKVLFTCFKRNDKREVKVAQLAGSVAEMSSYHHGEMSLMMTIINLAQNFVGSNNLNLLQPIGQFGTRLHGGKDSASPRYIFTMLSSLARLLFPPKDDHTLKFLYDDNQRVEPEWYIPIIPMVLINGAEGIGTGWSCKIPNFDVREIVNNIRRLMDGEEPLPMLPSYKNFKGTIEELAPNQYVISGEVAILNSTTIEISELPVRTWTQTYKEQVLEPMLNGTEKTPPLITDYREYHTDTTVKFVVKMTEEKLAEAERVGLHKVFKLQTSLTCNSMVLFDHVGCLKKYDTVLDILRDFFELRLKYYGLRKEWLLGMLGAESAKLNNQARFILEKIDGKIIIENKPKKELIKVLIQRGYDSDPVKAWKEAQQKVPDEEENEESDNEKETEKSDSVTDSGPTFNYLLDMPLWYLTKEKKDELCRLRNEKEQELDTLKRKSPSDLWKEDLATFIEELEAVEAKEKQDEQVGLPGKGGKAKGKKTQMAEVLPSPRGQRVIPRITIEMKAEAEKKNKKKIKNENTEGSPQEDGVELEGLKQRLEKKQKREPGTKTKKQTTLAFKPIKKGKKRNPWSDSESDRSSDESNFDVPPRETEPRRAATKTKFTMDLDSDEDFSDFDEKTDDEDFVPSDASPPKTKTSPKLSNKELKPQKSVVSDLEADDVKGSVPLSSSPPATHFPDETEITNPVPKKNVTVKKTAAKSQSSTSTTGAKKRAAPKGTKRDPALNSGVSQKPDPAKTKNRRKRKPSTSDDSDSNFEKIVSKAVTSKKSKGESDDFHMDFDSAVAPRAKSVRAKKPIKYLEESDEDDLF

Structure (SMILES)	Activity (DNA [1])	Activity (DNA [2])	IC50 (HCT-15) [nM]	IC50 2008 [nM]	IC50 (BXPC-3) [nM]	Stability [3]	permeability [4]	inhibition [5]	Activity [6]	Activity [7]	inhibition [8]
CCCCN1CCC[C@@H](Cl)C1	inactive	Active	5640	4600	274	Stable	Permeable	inactive	–	–	–
O=C(O)CCCc1ccc(N(CCCl)CCCl)cc1 [CHLORAMBUCIL]	inactive	Active	49700	12500	75300	–	–	–	–	–	–
CCCCN1CC(Cl)CC(C)(C)C1 (racemic)	inactive	Active	254	174	24	Stable	Impermeable	–	Active	Active	Active
CCCCN1CCCC(Cl)C1 (racemic)	inactive	Active	474	329	57	Stable	–	–	inactive	Active	–
CC1(C)CC(Cl)CN(Cc2ccccc2)C1 (racemic)	inactive	Active	300	107	6	Stable	Impermeable	–	–	–	Active
CCCCN1CCC[C@H](Cl)C1	inactive	Active	181	102	7	Stable	Permeable	inactive	–	–	–
